2 proteins from ChEMBL document CHEMBL1127290, “1-(2,5-Dimethoxy-4-(trifluoromethyl)phenyl)-2-aminopropane: a potent serotonin 5-HT2A/2C agonist” (J Med Chem, 1994) can be followed below.

Holding throughout (assay type): functional
Substrate in data set [1]: COc1cc(C(F)(F)F)c(OC)cc1CCN
The data set can be described thus: (§1) The maximum responses of [3H]- inositol monophosphate accumulation in cells expressing the 5-hydroxytryptamine 2C receptor. A digest of the protocol: (§2)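 A9 cells expressing cloned 5-HT2C receptor, labelled 18 h with 1 μCi/mL [3H]inositol in inositol-free DMEM with dialysed serum. Compounds given 60 min with 10 mM LiCl in Krebs bicarbonate buffer, then [3H]inositol monophosphate accumulation measured. Expressed as % of the 5-HT (10^-5 M) maximum minus control. Vmax by nonlinear regression. Triplicates in three experiments, mean ± SE.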

Substrate in data set [2]: COc1cc(C(F)(F)F)c(OC)cc1CC(C)N
The data set is described as §1. A digest of the protocol: as §2

Substrate in data set [3]: COc1cc(CC(C)N)c(OC)cc1I
Described as §1. Summed up:
as §2

Substrate in data set [4]: COc1cc(C(F)(F)F)c(OC)cc1CCN
The data set can be described thus: (§3) The maximum responses of [3H]- inositol monophosphate accumulation in cells expressing the 5-hydroxytryptamine 2A receptor.

Substrate in data set [5]: COc1cc(C(F)(F)F)c(OC)cc1CC(C)N
The description is as §3.

Substrate in data set [6]: COc1cc(CC(C)N)c(OC)cc1I
The description is as §3.

B1: 5-hydroxytryptamine receptor 2C (Mus musculus), P34968 (protein)
chain: MVNLGTAVRSLLVHLIGLLVWQFDISISPVAAIVTDTFNSSDGGRLFQFPDGVQNWPALSIVVIIIMTIGGNILVIMAVSMEKKLHNATNYFLMSLAIADMLVGLLVMPLSLLAILYDYVWPLPRYLCPVWISLDVLFSTASIMHLCAISLDRYVAIRNPIEHSRFNSRTKAIMKIAIVWAISIGVSVPIPVIGLRDESKVFVNNTTCVLNDPNFVLIGSFVAFFIPLTIMVITYFLTIYVLRRQTLMLLRGHTEEELRNISLNFLKCCCKKGDEEENAPNPNPDQKPRRKKKEKRPRGTMQAINNEKKASKVLGIVFFVFLIMWCPFFITNILSVLCGKACNQKLMEKLLNVFVWIGYVCSGINPLVYTLFNKIYRRAFSKYLRCDYKPDKKPPVRQIPRVAATALSGRELNVNIYRHTNERVVRKANDTEPGIEMQVENLELPVNPSNVVSERISSV
Consider B1, for which the Vmax in data set [1] is 80; in data set [2], 82; in data set [3], 82.

B2: 5-hydroxytryptamine receptor 2A (Mus musculus), P35363 (protein)
chain: MEILCEDNISLSSIPNSLMQLGDDSRLYPNDFNSRDANTSEASNWTIDAENRTNLSCEGYLPPTCLSILHLQEKNWSALLTTVVIILTIAGNILVIMAVSLEKKLQNATNYFLMSLAIADMLLGFLVMPVSMLTILYGYRWPLPSKLCAVWIYLDVLFSTASIMHLCAISLDRYVAIQNPIHHSRFNSRTKAFLKIIAVWTISVGISMPIPVFGLQDDSKVFKEGSCLLADDNFVLIGSFVAFFIPLTIMVITYFLTIKSLQKEATLCVSDLSTRAKLSSFSFLPQSSLSSEKLFQRSIHREPGSYAGRRTMQSISNEQKACKVLGIVFFLFVVMWCPFFITNIMAVICKESCNENVIGALLNVFVWIGYLSSAVNPLVYTLFNKTYRSAFSRYIQCQYKENRKPLQLILVNTIPTLAYKSSQLQVGQKKNSQEDAEPTANDCSMVTLGNQHSEEMCTDNIETVNEKVSCV
Take B2: the figures for the Vmax in data set [4], in data set [5] and in data set [6] were 58, 91 and 94, respectively.
